Assay results taken from ChEMBL document CHEMBL4014261, “Design, Synthesis, and Antimicrobial Evaluation of a Novel Bone-Targeting Bisphosphonate-Ciprofloxacin Conjugate for the Treatment of Osteomyelitis Biofilms” (J Med Chem, 2017).
In brackets after ≈: the same amount, converted by molar mass. Values belong to the compound of their own block, whether it stands above or below them. Activity calls are given as the source filed them. The calls are words filed in the database; no cut-off is given here.

Key:
Staphylococcus aureus [1] = assay: Antibacterial activity against methicillin-sensitive Staphylococcus aureus isolate 1 planktonic cells after 24 hrs by microdilution assay; format: functional; settings: isolate 1, 24 h
Method in brief: (§1)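 Planktonic cells at 1 × 10^5 CFU/mL were exposed to compound, and A580 was read at 0 h and after 24 h at 37 °C with shaking. Controls were medium plus microbes, with 1% (v/v) DMSO where the solvent was used. Relative cell number was calculated against the control. Results were confirmed by subculture in fresh medium (48 h, 37 °C) and plating. Conjugate concentrations were expressed as parent-antibiotic equivalents.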

Staphylococcus aureus [2] = assay: Antibacterial activity against methicillin-sensitive Staphylococcus aureus isolate 2 planktonic cells after 24 hrs by microdilution assay; format: functional; settings: isolate 2, 24 h; method in brief: as §1
Staphylococcus aureus [3] = assay: Antibacterial activity against methicillin-sensitive Staphylococcus aureus isolate 3 planktonic cells after 24 hrs by microdilution assay; format: functional; settings: isolate 3, 24 h; method in brief: as §1
Staphylococcus aureus [4] = assay: Antibacterial activity against methicillin-sensitive Staphylococcus aureus isolate 4 planktonic cells after 24 hrs by microdilution assay; format: functional; settings: isolate 4, 24 h; method in brief: as §1
Staphylococcus aureus [5] = assay: Antibacterial activity against methicillin-sensitive Staphylococcus aureus isolate 5 planktonic cells after 24 hrs by microdilution assay; format: functional; settings: isolate 5, 24 h; method in brief: as §1
Staphylococcus aureus [6] = assay: Antibacterial activity against methicillin-sensitive Staphylococcus aureus isolate 6 planktonic cells after 24 hrs by microdilution assay; format: functional; settings: isolate 6, 24 h; method in brief: as §1
Staphylococcus aureus [7] = assay: Antibacterial activity against methicillin-sensitive Staphylococcus aureus ATCC 6538 planktonic cells after 24 hrs by microdilution assay; format: functional; settings: ATCC 6538, 24 h; method in brief: as §1
Staphylococcus aureus [8] = assay: Antibiofilm activity against Staphylococcus aureus ATCC 6538 assessed as reduction in bacterial adherence to HA at 15.6 to 250 ug/ml pretreated with HA for 24 hrs followed by organism inoculation measured after 24 hrs; format: functional
Method in brief: (§2)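 HA spherules (final 10 mg/mL) in TSB were preincubated 24 h at 37 °C with shaking with compound (final 0.12–250 mg/L), then pelleted and the supernatant discarded. They were inoculated with 1 mL S. aureus at 10^5 CFU/mL. A580 was read at 0 and 24 h (37 °C, shaking) against controls without spherules and spherules without compound; spherules were also plated for CFU.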

Staphylococcus aureus [9] = assay: Antibiofilm activity against Staphylococcus aureus ATCC 6538 assessed as reduction in bacterial adherence to HA at 0.24 to 7.8 ug/ml pretreated with HA for 24 hrs followed by organism inoculation measured after 24 hrs; format: functional; method in brief: as §2
Staphylococcus aureus [10] = assay: Bactericidal activity against Staphylococcus aureus ATCC 6538 biofilm using hydroxyapatite as substrate assessed as reduction in colony forming units at 0.24 to 250 ug/ml after 24 hrs; format: functional
Staphylococcus aureus [11] = assay: Antibacterial activity against methicillin-resistant Staphylococcus aureus MR4-CIPS planktonic cells after 24 hrs by microdilution assay; format: functional
Method in brief: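 Broth microdilution: 100 µL of 1 × 10^5 CFU/mL inoculum with graded compound concentrations, read at 580 nm before and after 24 h at 37 °C with shaking to prevent biofilm formation. Relative cell number is taken against medium + microbes controls, with 1% DMSO in the ciprofloxacin control. Growth is confirmed by 48 h subculture in fresh medium and by plating. MIC is expressed as parent-antibiotic equivalents.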

Staphylococcus aureus [12] = assay: Antibacterial activity against methicillin-sensitive Staphylococcus aureus isolate 1 planktonic cells at 5 mg after 24 hrs by disc diffusion test; design: dose or concentration left out as unconfirmed; settings: isolate 1, 24 h, read-out: DIZ
Staphylococcus aureus [13] = assay: Antibacterial activity against methicillin-sensitive Staphylococcus aureus isolate 2 planktonic cells at 5 mg after 24 hrs by disc diffusion test; design: dose or concentration left out as unconfirmed; settings: isolate 2, 24 h, read-out: DIZ
Staphylococcus aureus [14] = assay: Antibacterial activity against methicillin-sensitive Staphylococcus aureus isolate 3 planktonic cells at 5 mg after 24 hrs by disc diffusion test; design: dose or concentration left out as unconfirmed; settings: isolate 3, 24 h, read-out: DIZ
Staphylococcus aureus [15] = assay: Antibacterial activity against methicillin-sensitive Staphylococcus aureus isolate 4 planktonic cells at 5 mg after 24 hrs by disc diffusion test; design: dose or concentration left out as unconfirmed; settings: isolate 4, 24 h, read-out: DIZ
Staphylococcus aureus [16] = assay: Antibacterial activity against methicillin-sensitive Staphylococcus aureus isolate 5 planktonic cells at 5 mg after 24 hrs by disc diffusion test; design: dose or concentration left out as unconfirmed; settings: isolate 5, 24 h, read-out: DIZ
Staphylococcus aureus [17] = assay: Antibacterial activity against methicillin-sensitive Staphylococcus aureus isolate 6 planktonic cells at 5 mg after 24 hrs by disc diffusion test; design: dose or concentration left out as unconfirmed; settings: isolate 6, 24 h, read-out: DIZ
Staphylococcus aureus [18] = assay: Antibacterial activity against methicillin-resistant Staphylococcus aureus MR4-CIPS planktonic cells at 5 mg after 24 hrs by disc diffusion test; design: dose or concentration left out as unconfirmed; settings: read-out: DIZ
Staphylococcus aureus [19] = assay: Bactericidal activity against Staphylococcus aureus ATCC 6538 biofilm using hydroxyapatite as substrate assessed as reduction in colony forming units after 24 hrs; format: functional
Method in brief: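 Biofilms were started from a 1 McFarland suspension, allowed to adhere 4 h at 37 °C on HA discs or polystyrene well bottoms, then rinsed. They were exposed 24 h at 37 °C to TSB containing 0.24–125 mg/L compound. Cells were detached in 0.5% saponin by 1 min vortexing, serially diluted and plated on Columbia (S. aureus) or MacConkey (P. aeruginosa) agar, 37 °C, 24 h. Read-out was mean CFU/mm² ± SEM; HA area was measured by X-ray tomography.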

Pseudomonas aeruginosa = assay: Bactericidal activity against Pseudomonas aeruginosa ATCC 15442 biofilm using hydroxyapatite as substrate assessed as reduction in colony forming units at 8 ug/ml at pH 4.8 to 7.4 after 24 hrs; format: functional
Staphylococcus aureus [20] = assay: Antibiofilm activity against Staphylococcus aureus ATCC 6538 assessed as CFU counts at 100 ug/mL pretreated with HA for 24 hrs followed by organism inoculation measured after 24 hrs (reference value: 8.1 x 10^10CFU); format: functional
Method in brief: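 HA discs were soaked 24 h at 37 °C in 2 mL compound solution, with DMSO or phosphate-buffer controls, then rinsed 3× with sterile water. Discs were inoculated with 2 mL of 0.5 McFarland S. aureus ATCC 6538 for biofilm formation. Biofilm CFU were counted after 24 h growth.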

Staphylococcus aureus [21] = assay: Antibiofilm activity against Staphylococcus aureus ATCC 6538 assessed as CFU counts at 200 ug/mL pretreated with HA for 24 hrs followed by organism inoculation measured after 24 hrs (reference value: 8.1 x 10^10CFU); format: functional
Staphylococcus aureus [22] = assay: Antibiofilm activity against Staphylococcus aureus ATCC 6538 assessed as CFU counts at 400 ug/mL pretreated with HA for 24 hrs followed by organism inoculation measured after 24 hrs (reference value: 8.1 x 10^10CFU); format: functional
[23] = test system: Aggregatibacter actinomycetemcomitans; assay: Antibiofilm activity against Aggregatibacter actinomycetemcomitans D7S-1 serotype A at 5 mg after 24 hrs by disc diffusion assay; format: functional; settings: read-out: DIZ
[24] = test system: Aggregatibacter actinomycetemcomitans; assay: Antibiofilm activity against Aggregatibacter actinomycetemcomitans D7S-1 serotype A after 24 hrs by microdilution assay; format: functional
[25] = test system: Aggregatibacter actinomycetemcomitans; assay: Antibiofilm activity against Aggregatibacter actinomycetemcomitans infected in jawbone peri-implant osteomyelitis Sprague-Dawley rat model assessed as bacterial count in bone per gram at 10 mg/kg, ip administered 3 times per week measured after 1 week post pharmacotherapy relative to control; format: functional
Method in brief: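 Rats carried two titanium implants each, preinoculated with A. actinomycetemcomitans D7S-1 biofilm (10^9 CFU), placed bilaterally in palatal bone. One week after surgery, randomized groups received i.p. doses in sterile saline; the negative control was endotoxin-free saline. One week after treatment, 1 cm² peri-implant tissue and bone were homogenized in 0.5% saponin, serially diluted 10-fold and spread-plated on modified TSB (37 °C, 5% CO2, 48 h). Read-out was CFU/g and mean log10 reduction; analysts were blinded.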

Staphylococcus aureus [26] = assay: microbe, parasite or virus in culture; design: dose or concentration left out as unconfirmed; settings: ATCC 6538, 24 h, read-out: DIZ

- MIC (Staphylococcus aureus [1]): 31.2 µg/mL (≈ 50 µM)
- MIC (Staphylococcus aureus [2]): 31.2 µg/mL (≈ 50 µM)
- MIC (Staphylococcus aureus [3]): 15.6 µg/mL (≈ 25 µM)
- MIC (Staphylococcus aureus [4]): 62.5 µg/mL (≈ 100 µM)
- MIC (Staphylococcus aureus [5]): 7.8 µg/mL (≈ 12.5 µM)
- MIC (Staphylococcus aureus [6]): 15.6 µg/mL (≈ 25 µM)
- MIC (Staphylococcus aureus [7]): 62.5 µg/mL (≈ 100 µM)
SMILES: O=C(O)c1cn(C2CC2)c2cc(N3CCN(C(=O)c4ccc(CC(P(=O)(O)O)P(=O)(O)O)cc4)CC3)c(F)cc2c1=O
- Activity (Staphylococcus aureus [8]): inactive
- Activity (Staphylococcus aureus [9]): inactive
- Activity (Staphylococcus aureus [10]): inactive

SMILES: O=C(O)c1cn(C2CC2)c2cc(N3CCNCC3)c(F)cc2c1=O [CIPROFLOXACIN]
- MIC (Staphylococcus aureus [1]): 1 µg/mL (≈ 3.02 µM)
- MIC (Staphylococcus aureus [2]): 0.25 µg/mL (≈ 0.754 µM)
- MIC (Staphylococcus aureus [3]): 0.25 µg/mL (≈ 0.754 µM)
- MIC (Staphylococcus aureus [4]): 1 µg/mL (≈ 3.02 µM)
- MIC (Staphylococcus aureus [5]): 0.5 µg/mL (≈ 1.51 µM)
- MIC (Staphylococcus aureus [6]): 1 µg/mL (≈ 3.02 µM)
- MIC (Staphylococcus aureus [7]): 1 µg/mL (≈ 3.02 µM)
- MIC (Staphylococcus aureus [11]): 1 µg/mL (≈ 3.02 µM)
- zone of inhibition (Staphylococcus aureus [12]): 25 to 40 mm
- zone of inhibition (Staphylococcus aureus [13]): 25 to 40 mm
- zone of inhibition (Staphylococcus aureus [14]): 25 to 40 mm
- zone of inhibition (Staphylococcus aureus [15]): 25 to 40 mm
- zone of inhibition (Staphylococcus aureus [16]): 25 to 40 mm
- zone of inhibition (Staphylococcus aureus [17]): 25 to 40 mm
- zone of inhibition (Staphylococcus aureus [18]): 25 to 40 mm
- MBIC90 (Staphylococcus aureus [19]): 8 µg/mL
- Activity (Pseudomonas aeruginosa): inactive
- Activity (Staphylococcus aureus [20]): Active
- Activity (Staphylococcus aureus [21]): Active
- Activity (Staphylococcus aureus [22]): Active
- zone of inhibition at 5000 µg/disc [23]: > 40 mm
- MIC90 [24]: 2 µg/mL (≈ 6.04 µM)
- Activity [25]: 90%
- zone of inhibition (Staphylococcus aureus [26]): 25 to 40 mm
